In test [1] the target is 72 kDa type IV collagenase (Homo sapiens, UniProt P08253). Briefly: Inhibition of human MMP2. In outline:
(§1)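 Human pro-enzymes activated with 2 mM APMA at 37 °C (MMP-2 30 min; MMP-3, MMP-8 1 h), then preincubated 30 min at 37 °C with inhibitor diluted from 10^-3 to 10^-6 M. Substrates: Mca-RPKPYA-Nva-WMK(Dnp)-NH2 for MMP-3; Dnp-Pro-Cha-Gly-Cys(ME)-His-Ala-Lys(Nma)-NH2 for MMP-2 and MMP-8. Incubated 6 h at 37 °C; fluorescence read at ex 340/em 440 nm. Triplicates; IC50 from 3 central linear points.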

A short description of test [2]: Inhibition of IL-1-beta-induced collagen degradation in rabbit articular cartilage at 100 uM in presence of plasmin relative to control. It counts as functional, Oryctolagus cuniculus. On the set-up: scale not given: the % may be the effect or the level left. In outline:
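Non-radiolabeled rabbit articular cartilage fragments cultured 48 h with or without 10 ng/mL IL-1β plus 0.1 U/mL EACA- and Lys-free plasmin, with or without compound. Media and tissue hydrolyzed in 6 M HCl at 110 °C for 12 h. Hydroxyproline measured colorimetrically; degradation = media OH-Pro/(media + tissue OH-Pro) ×100. Means ± sem, n = 8/group; ANOVA with Dunnett's test.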

Test [3] in a line: (§2) Inhibition of IL1-beta plus […]-induced proteoglycan degradation in rabbit articular cartilage at 100 uM relative to control. On the set-up: scale not given: the % may be the effect or the level left. It counts as functional, Oryctolagus cuniculus. In outline: (§3)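 Rabbit articular cartilage fragments prelabeled with 35SO4 and washed. Incubated 24 h with or without 1 ng/mL rmIL-1β, with or without compound. Fragments then moved to 5×10^-4 M APMA for 24 h and digested in papain. Radioactivity counted by liquid scintillation. Degradation = media cpm/(media + tissue cpm) ×100. Means ± sem, n = 8/group.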

Another test concerns the target Collagenase 3 (Homo sapiens, UniProt P45452). Briefly: Inhibition of human MMP13. Summed up: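 Human pro-MMP-13 (2 µg/mL in developing buffer) activated with 2 mM APMA for 1 h at 37 °C, then stopped on ice. Enzyme preincubated 30 min at 37 °C with compound (serial 1/10 dilutions from DMSO stocks), then incubated 6 h at 37 °C with fluorogenic substrate Dnp-Pro-Cha-Gly-Cys(ME)-His-Ala-Lys(Nma)-NH2. Fluorescence read at ex 340/em 440 nm, in triplicate. IC50 from 3 points in the linear range of % control fluorescence.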

The next test has as its system SW1353. Briefly: Inhibition of IL-1-beta-induced MMP13 production in human SW1353 cells at 50 uM. It counts as functional, cell-based. Summed up:
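SW-1353 human chondrosarcoma cells grown to confluence in Ham's F12 with 10% FBS, then serum-free medium with 0.1% BSA for 24 h. Cells pretreated 30 min with DMSO vehicle or compound (6×10^-6 to 5×10^-5 M), then stimulated with rmIL-1β 10 ng/mL for 24 h. Total secreted MMP-13 (pro plus mature) in medium measured by ELISA.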

The target of another test is Neutrophil collagenase (Homo sapiens, UniProt P22894). Description: Inhibition of human MMP8. Summed up: as §1
Chain of Neutrophil collagenase (P22894 whole entry): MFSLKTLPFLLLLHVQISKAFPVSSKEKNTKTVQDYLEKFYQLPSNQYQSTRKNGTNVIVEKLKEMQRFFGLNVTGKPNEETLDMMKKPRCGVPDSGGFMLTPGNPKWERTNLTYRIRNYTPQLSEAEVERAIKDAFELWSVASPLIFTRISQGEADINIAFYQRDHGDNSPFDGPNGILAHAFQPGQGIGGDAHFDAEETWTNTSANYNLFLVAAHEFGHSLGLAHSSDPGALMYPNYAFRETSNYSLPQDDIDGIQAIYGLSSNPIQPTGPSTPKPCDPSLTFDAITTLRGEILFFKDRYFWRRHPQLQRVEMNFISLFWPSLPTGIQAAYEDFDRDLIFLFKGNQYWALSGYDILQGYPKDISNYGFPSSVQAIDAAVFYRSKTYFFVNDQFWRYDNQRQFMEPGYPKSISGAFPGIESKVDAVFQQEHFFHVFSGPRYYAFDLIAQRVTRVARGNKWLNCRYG
The next test has as its target Stromelysin-1 (Homo sapiens, UniProt P08254). Briefly: Inhibition of human MMP3. In outline: as §1
The nature of test [4]: (§4) Reduction of IL1-beta plus […]-induced proteoglycan degradation in rabbit articular cartilage at 200 uM relative to control. It is filed as functional, Oryctolagus cuniculus. On the set-up: scale not given: the % may be the effect or the level left. Summed up:
(§5)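 Rabbit articular cartilage fragments were prelabelled with 35SO4 and washed. They were then cultured 24 h with 1 ng/mL rmIL-1β, with or without compound, and moved to 5×10^-4 M APMA for another 24 h. Fragments were digested with papain, and the % radioactivity released to the medium was counted. Means ± sem, n = 8/group; ANOVA with Dunnett's test.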

The species named for test [5] is Oryctolagus cuniculus. The description is as §4. It counts as functional. In outline: as §5
The species named for test [6] is Oryctolagus cuniculus. The test is described as §2. It counts as functional. In outline:
as §3

Active and inactive are the calls of the source. The calls are words filed in the database; no cut-off is given here.

Chain of Stromelysin-1 (P08254 whole entry): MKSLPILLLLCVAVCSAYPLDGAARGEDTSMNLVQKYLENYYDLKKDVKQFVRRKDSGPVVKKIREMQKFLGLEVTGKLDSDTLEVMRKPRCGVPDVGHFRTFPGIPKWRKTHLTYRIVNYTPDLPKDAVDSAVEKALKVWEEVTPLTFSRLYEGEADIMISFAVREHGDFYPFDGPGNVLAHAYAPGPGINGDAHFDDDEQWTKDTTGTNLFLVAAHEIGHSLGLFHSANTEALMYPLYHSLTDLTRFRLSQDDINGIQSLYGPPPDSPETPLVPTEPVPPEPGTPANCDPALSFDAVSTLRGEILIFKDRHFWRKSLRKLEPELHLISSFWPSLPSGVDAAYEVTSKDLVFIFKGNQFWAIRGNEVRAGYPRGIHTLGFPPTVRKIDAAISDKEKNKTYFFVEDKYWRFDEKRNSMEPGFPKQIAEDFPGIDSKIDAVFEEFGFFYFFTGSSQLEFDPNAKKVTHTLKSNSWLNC
Chain of 72 kDa type IV collagenase (P08253 whole entry): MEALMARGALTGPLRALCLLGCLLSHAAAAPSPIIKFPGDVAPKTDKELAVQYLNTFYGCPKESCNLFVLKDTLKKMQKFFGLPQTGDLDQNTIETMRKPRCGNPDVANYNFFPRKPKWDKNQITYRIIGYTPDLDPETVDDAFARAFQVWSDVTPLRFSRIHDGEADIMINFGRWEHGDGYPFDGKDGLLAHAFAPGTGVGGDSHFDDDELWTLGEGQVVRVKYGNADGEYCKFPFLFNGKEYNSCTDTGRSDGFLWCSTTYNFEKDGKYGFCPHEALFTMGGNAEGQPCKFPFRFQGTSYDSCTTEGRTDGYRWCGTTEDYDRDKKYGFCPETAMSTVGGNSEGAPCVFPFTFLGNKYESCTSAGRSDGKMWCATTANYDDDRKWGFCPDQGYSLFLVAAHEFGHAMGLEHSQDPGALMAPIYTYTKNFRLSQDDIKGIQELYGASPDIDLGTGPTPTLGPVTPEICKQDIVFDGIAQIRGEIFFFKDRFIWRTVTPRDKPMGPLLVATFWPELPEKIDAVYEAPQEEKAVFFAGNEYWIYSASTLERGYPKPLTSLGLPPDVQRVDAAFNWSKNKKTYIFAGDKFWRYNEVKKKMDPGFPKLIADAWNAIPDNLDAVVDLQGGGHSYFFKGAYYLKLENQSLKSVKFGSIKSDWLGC

Take `C[C@H]1c2cccc(O)c2C(=O)C2=C(O)[C@]3(O)C(=O)C(C(N)=O)=C(O)[C@@H](N(C)C)[C@@H]3C(O)[C@@H]21.O` (single isomer, unassigned) [DOXYCYCLINE]: the 50% inhibitory concentration (IC50) in [1] was 24 µM; at Collagenase 3, 40 µM; against Neutrophil collagenase, 31 µM; against Stromelysin-1 it was 25 µM. For the same compound, the values for the Activity in [2] and in [3] were 89% and 8%, respectively. In the test on SW1353, the result was Active.
`CN(C)[C@@H]1C(O)=C(C(N)=O)C(=O)[C@@]2(O)C(O)=C3C(=O)c4c(O)cccc4[C@@](C)(O)[C@H]3C[C@@H]12` [TETRACYCLINE]: the IC50 in [1] worked out at 220 µM; against Collagenase 3, 180 µM; against Neutrophil collagenase it was 180 µM; against Stromelysin-1, 140 µM. The Activity in test [4] was found to be 29%. Besides, the outcome with SW1353 was Active.
With `C[C@@]1(O)c2cccc(O)c2C(=O)C2=C(O)[C@]3(O)C(=O)C(C(N)=O)=C(O)[C@@H]([N+](C)(C)C)C3CC21` (stereo partly specified), the IC50 worked out at 140 µM in test [1], 120 µM on Collagenase 3, 110 µM against Neutrophil collagenase and 150 µM at Stromelysin-1. In addition, the result in the test filed under Oryctolagus cuniculus [5] and with SW1353 was inactive.
For `C[C@H]1c2cccc(O)c2C(=O)C2=C(O)[C@]3(O)C(=O)C(C(N)=O)=C(O)[C@@H]([N+](C)(C)C)C3[C@H](O)C21.[I-]` (stereo partly specified), the IC50 was 7.7 µM in test [1], 4.9 µM at Collagenase 3, 11 µM against Neutrophil collagenase and 81 µM against Stromelysin-1. For the same compound, the Activity in test [2] is recorded as 66%. Besides, the outcome in the test filed under Oryctolagus cuniculus [6] and in the test on SW1353 was inactive.

As usually defined, the IC50 is the midpoint of a concentration-inhibition curve.

The values are drawn from ChEMBL document CHEMBL1147035, “Synthesis and in vitro evaluation of targeted tetracycline derivatives: effects on inhibition of matrix metalloproteinases” (Bioorg Med Chem, 2007).
